Activity calls are given as the source filed them. The rule behind the calls is not given here.
Legend:
NIH3T3 [1] = test: Cytotoxicity against mouse NIH/3T3 cells after 72 hrs by MTT assay; assay type: cell-based; conditions: NIH3T3, 72 h
In short: (§1)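 Grown in DMEM with 10% FBS. MTT assay: 4000 cells/well, 24 h settling, serial dilutions of drug, 72 h at 37 °C in 5% CO2. MTT in IMDM 4 h, then acidified ethanol 15 min, A570 with 690 nm background. IC50 is the concentration reducing absorbance to 50% of untreated control. Three experiments in triplicate. KB-V1-R comes from KB-V1 grown long-term drug-free.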

[2] = Cytotoxicity against human ZR-75B cells after 72 hrs by MTT assay; assay type: functional, cell-based
In short: (§2)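 Lines grown in RPMI with 10% FBS and 2 mM L-glutamine. MTT assay: 4000 cells/well attached 24 h before serially diluted drug, then 72 h exposure at 37 °C, 5% CO2. MTT in IMDM 4 h, lysis in acidified ethanol 15 min, absorbance 570 nm minus 690 nm. IC50 is the concentration halving untreated absorbance. Three independent experiments, each in triplicate.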

NIH3T3 [3] = test: Cytotoxicity against mouse NIH/3T3 cells transfected with wild-type P-gp G185 after 72 hrs by MTT assay; assay type: functional, cell-based; conditions: NIH3T3, 72 h; in short: as §1
[4] = Cytotoxicity against P-gp-negative human KB-3-1 cells after 72 hrs by MTT assay in presence of 100 nM DCPQ; conditions: KB 3-1, 72 h
LLC-PK1 [5] = test: Cytotoxicity against pig LLC-PK1 cells after 72 hrs by MTT assay; assay type: cell-based; conditions: Sus scrofa, LLC-PK1, 72 h
In short: (§3)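 LLC-PK1 empty-vector lines grown in M199 with 10% FBS; transfected lines also in 0.5 mg/mL G418. MTT assay: 4000 cells/well for 24 h, then serially diluted drug for 72 h at 37 °C, 5% CO2. MTT 4 h, acidified ethanol, A570 minus 690 nm. IC50 is 50% of untreated absorbance. Triplicate wells, three experiments.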

MDA-MB-231 [6] = test: Cytotoxicity against human MDA-MB-231 cells selected at 100 ug/ml vinblastine after 72 hrs by MTT assay; assay type: functional, cell-based; conditions: MDA-MB-231, 72 h, in the assay text read “100 ng/ml” for “100 ug/ml”; in short: as §2
OVCAR-8 = test: Cytotoxicity against human OVCAR8 cells after 72 hrs by MTT assay; assay type: functional, cell-based; conditions: OVCAR-8, 72 h; in short: as §2
[7] = Cytotoxicity against P-gp-negative human KB-3-1 cells after 72 hrs by MTT assay in presence of 10 uM CsA; assay type: functional, cell-based; conditions: KB 3-1, 72 h
In short: (§4)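 KB-3-1 and KB-V1 cells in DMEM. Test drug co-administered with a P-gp inhibitor at: verapamil 1 uM, CsA 10 uM, DCPQ 100 nM, TQR 100 nM. MTT assay after 72 h at 37 °C: 4000 cells/well, MTT 4 h, acidified ethanol, A570 corrected at 690 nm. IC50 ± SD at 50% of untreated absorbance. Three experiments in triplicate.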

[8] = Cytotoxicity against adriamycin-selected human MES-SA cells after 72 hrs by MTT assay; assay type: functional, cell-based
In short: (§5)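 MES-SA and MES-SA/Dx5 lines kept in McCoy's 5A with 10% FBS. MTT assay: seeded at 4000 cells/well for 24 h, serial drug dilutions, 72 h at 37 °C and 5% CO2. MTT 4 h, acidified ethanol lysis, A570 corrected at 690 nm. IC50 is 50% absorbance versus untreated wells. Three separate experiments in triplicate.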

[9] = Cytotoxicity against P-gp expressing human KBV1 cells after 72 hrs by MTT assay in presence of 1 uM verapamil; assay type: functional, cell-based; conditions: KB-V1, 72 h; in short: as §4
[10] = Cytotoxicity against human MES-SA cells after 72 hrs by MTT assay; assay type: functional, cell-based; in short: as §5
HEK293 [11] = test: Cytotoxicity against human HEK293 cells transfected with plasmid expressing MDR1 after 72 hrs by MTT assay; assay type: functional, cell-based; conditions: HEK293, 72 h
In short: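 ABCB1-transfected HEK293 grown in DMEM with 10% FBS and 1 mg/mL G418. MTT assay: 4000 cells/well for 24 h, serial drug dilutions, 72 h at 37 °C, 5% CO2. MTT 4 h, acidified ethanol lysis, A570 corrected at 690 nm. IC50 at 50% of untreated absorbance. Three experiments in triplicate.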

SW-620 [12] = test: Cytotoxicity against human SW620 cells after 72 hrs by MTT assay; assay type: functional, cell-based; conditions: SW-620, 72 h; in short: as §2
[13] = Selectivity ratio of IC50 for pig LLC-PK1 cells transfected with empty vector to IC50 for pig LLC-PK1 cells; assay type: ADME, cell-based, Sus scrofa; conditions: read-out: Ratio IC50
In short: (§6)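 Selectivity ratio: IC50 in the parental or empty-vector cells divided by IC50 in the P-gp-expressing cells (KB-V1, or ABCB1-transfected LLC-PK1). MTT assay: 4000 cells/well established for 24 h, then 72 h exposure to serially diluted drug at 37 °C, 5% CO2. MTT for 4 h, acidified ethanol lysis, A570 corrected at A690. IC50 is the concentration giving 50% of untreated absorbance, from at least three experiments.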

[14] = Cytotoxicity against P-gp-negative human KB-3-1 cells after 72 hrs by MTT assay in presence of 1 uM verapamil; assay type: functional, cell-based; conditions: KB 3-1, 72 h; in short: as §4
NIH3T3 [15] = test: Cytotoxicity against 2.4 ug/mL vincristine selected mouse NIH/3T3 cells transfected with P-gp Ser to Asp phosphorylation mutant after 72 hrs by MTT assay; assay type: functional, cell-based; conditions: NIH3T3, 72 h; in short: as §1
[16] = Cytotoxicity against P-gp expressing human KBV1 cells after 72 hrs by MTT assay in presence of 10 uM CsA; assay type: functional, cell-based; conditions: KB-V1, 72 h; in short: as §4
NIH3T3 [17] = test: Cytotoxicity against mouse NIH/3T3 cells transfected with wild type p-glycoprotein ABCB1 selected at 600 ug/ml vincristine after 72 hrs by MTT assay; assay type: functional, cell-based; conditions: NIH3T3, 72 h, in the assay text read “600 ng/ml” for “600 ug/ml”; in short: as §1
CHO [18] = test: Cytotoxicity against CHO cells after 72 hrs by MTT assay; assay type: cell-based; conditions: Cricetulus griseus
In short: (§7)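 CHO and colchicine-selected C5 cells kept in AlphaMEM with 10% FBS. MTT assay: 4000 cells/well settled 24 h, then serially diluted drug added. Incubated 72 h at 37 °C, 5% CO2. MTT in IMDM for 4 h, then acidified ethanol lysis for 15 min. Read A570, background-corrected at 690 nm. IC50 is the concentration giving 50% of untreated absorbance. Three experiments, each in triplicate.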

NCI/ADR-RES = test: Cytotoxicity against adriamycin-selected human NCI/ADR-RES cells after 72 hrs by MTT assay; assay type: functional, cell-based; in short: as §2
SW-620 [19] = test: Cytotoxicity against human SW620 cells selected at 20 ng/mL adriamycin after 72 hrs by MTT assay; assay type: functional, cell-based; conditions: SW-620, 72 h; in short: as §2
LLC-PK1 [20] = test: Cytotoxicity against pig LLC-PK1 cells transfected with empty vector after 72 hrs by MTT assay; assay type: cell-based; conditions: Sus scrofa, LLC-PK1, 72 h; in short: as §3
[21] = Cytotoxicity against human Ew36 cells after 72 hrs by MTT assay; assay type: functional, cell-based; conditions: Ew36, 72 h; in short: as §2
[22] = Cytotoxicity against P-gp expressing human KBV1 cells after 72 hrs by MTT assay in presence of 100 uM DCPQ; conditions: KB-V1, 72 h
[23] = Cytotoxicity against P-gp-negative human KB-3-1 cells after 72 hrs by MTT assay in presence of 100 nM TQR; conditions: KB 3-1, 72 h
[24] = Aqueous solubility of the compound; assay type: physicochemical; conditions: buffer
MDA-MB-231 [25] = test: Cytotoxicity against human MDA-MB-231 cells after 72 hrs by MTT assay; assay type: functional, cell-based; conditions: MDA-MB-231, 72 h; in short: as §2
NIH3T3 [26] = test: Cytotoxicity against mouse NIH/3T3 cells selected at 30 ug/ml vincristine after 72 hrs by MTT assay; assay type: functional, cell-based; conditions: NIH3T3, 72 h, in the assay text read “30 ng/ml” for “30 ug/ml”; in short: as §1
[27] = Cytotoxicity against human Ew36 cells selected at 120 ng/mL vincristine after 72 hrs by MTT assay; assay type: functional, cell-based; conditions: Ew36, 72 h; in short: as §2
CHO [28] = test: Cytotoxicity against CHO cells selected at 1 ug/mL colchicine after 72 hrs by MTT assay; assay type: functional, cell-based; conditions: Cricetulus griseus; in short: as §7
HEK293 [29] = test: Cytotoxicity against human HEK293 cells after 72 hrs by MTT assay; assay type: functional, cell-based; conditions: HEK293, 72 h; in short: as §1
NIH3T3 [30] = test: Cytotoxicity against mouse NIH/3T3 cells selected at 1 ug/mL colchicine after 72 hrs by MTT assay; assay type: functional, cell-based; conditions: NIH3T3, 72 h; in short: as §1
[31] = Cytotoxicity against doxorubicin-selected human ZR-75B cells after 72 hrs by MTT assay; assay type: functional, cell-based; in short: as §2
[32] = Cytotoxicity against P-gp expressing human KBV1 cells after 72 hrs by MTT assay in presence of 100 nM TQR; conditions: KB-V1, 72 h
[33] = Cytotoxicity against human KB-3-1 cells after 72 hrs by MTT assay; assay type: functional, cell-based; conditions: KB 3-1, 72 h
In short: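 Grown in DMEM with 10% FBS. MTT assay: 4000 cells/well, 24 h settling, serial dilutions of drug, 72 h at 37 °C in 5% CO2. MTT in IMDM 4 h, then acidified ethanol 15 min, A570 with 690 nm background. Three experiments in triplicate. KB-V1-R comes from KB-V1 grown long-term drug-free.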

[34] = Cytotoxicity against vinblastine-selected human KBV1 cells after 72 hrs by MTT assay; assay type: functional, cell-based; conditions: KB-V1, 72 h; in short: as §1
[35] = Selectivity ratio of IC50 for human KB-3-1 cells to IC50 for human KBV1 cells selected at 1 ug/mL vinblastine; assay type: functional; in short: as §6
KB-V1 = test: Cytotoxicity against P-gp expressing human KBV1 cells after 72 hrs by MTT assay in presence of 4 uM P-gp substrate Rh123; assay type: functional, cell-based
NCI-H460 [36] = test: Cytotoxicity against ABCG2-expressing human H460 cells at 10 uM after 72 hrs by MTT assay; assay type: functional, cell-based
NCI-H460 [37] = test: Cytotoxicity against ABCG2-expressing human H460 cells at 10 to 20 uM after 72 hrs by MTT assay in presence of ABCG2 substrate 5 uM mitoxantrone; assay type: functional, cell-based
[38] = Cytotoxicity against P-gp expressing human KBV1 revertant cells after 72 hrs by MTT assay; assay type: functional, cell-based; conditions: KB-V1, 72 h, in the assay text read “P-gp-negative” for “P-gp expressing”; in short: as §1

SMILES: COc1ccc(NC(=S)NNC2=c3ccccc3=NC2=O)cc1
- IC50 (NIH3T3 [1]): 8.12 µM
- IC50 [2]: 5.06 µM
- IC50 (NIH3T3 [3]): 1.06 µM
- IC50 [4]: 12.4 µM
- IC50 (LLC-PK1 [5]): 3.99 µM
- IC50 (MDA-MB-231 [6]): 4.86 µM
- IC50 (OVCAR-8): 6.69 µM
- IC50 [7]: 11.4 µM
- IC50 [8]: 13.8 µM
- IC50 [9]: 2.23 µM
- IC50 [10]: 22.4 µM
- IC50 (HEK293 [11]): 2.55 µM
- IC50 (SW-620 [12]): 9.04 µM
- selectivity ratio [13]: 9.2
- IC50 [14]: 9.68 µM
- IC50 (NIH3T3 [15]): 3.14 µM
- IC50 [16]: 8.33 µM
- IC50 (NIH3T3 [17]): 3.59 µM
- IC50 (CHO [18]): 3.04 µM
- IC50 (NCI/ADR-RES): 3.79 µM
- IC50 (SW-620 [19]): 3.74 µM
- IC50 (LLC-PK1 [20]): 36.8 µM
- IC50 [21]: 2.48 µM
- IC50 [22]: 14 µM
- IC50 [23]: 12.1 µM
- solubility [24]: < 0.2 µg/mL
- IC50 (MDA-MB-231 [25]): 13.8 µM
- IC50 (NIH3T3 [26]): 4.58 µM
- IC50 [27]: 0.99 µM
- IC50 (CHO [28]): 0.97 µM
- IC50 (HEK293 [29]): 6.23 µM
- IC50 (NIH3T3 [30]): 3.17 µM
- IC50 [31]: 1.21 µM
- IC50 [32]: 11.6 µM

SMILES: O=C1Nc2ccccc2/C1=N/NC(=S)Nc1ccc([N+](=O)[O-])cc1
- IC50 [33]: 15.6 µM
- IC50 (LLC-PK1 [5]): 4.46 µM
- IC50 [34]: 2.07 µM
- selectivity ratio [13]: 6.4
- Ratio IC50 [35]: 8.3
- Activity (KB-V1): Active
- Activity (NCI-H460 [36]): Active
- Activity (NCI-H460 [37]): Active
- IC50 (LLC-PK1 [20]): 28.4 µM
- IC50 [23]: 10 µM
- IC50 [38]: 7.21 µM
- solubility [24]: < 0.2 µg/mL
- IC50 [32]: 6.35 µM
